# Results taken from PubChem BioAssay.
# The source made the active and inactive calls.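 Rule for the calls, unless noted: active = compounds giving at least 50% inhibition in the cell-based MKP-3 phosphatase rescue imaging test; inactive = the rest.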
# Columns and labels:
# [1] = inhibitors of TNFa-induced NFkB p65 translocation, primary screen, imaging, HUVEC, MLSMR starter and 10KST1 sets (AID 438;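 active = inhibition above 20% together with a positive visual image hit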;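 note: compound added about 3h40 before a 20 min TNFalpha stimulation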;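 for inhibition: signal is the nuclear over cytoplasmic p65 intensity ratio per well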); conditions: HUVEC TNFa-induced p65 nuclear translocation; cell count: measured here: nuclei count (cytotoxicity indicator), at 2.08 µM; inhibition: at 2 µM, stronger effect = higher value, 0% TNFa-plus-vehicle, 100% no-TNFa wells
# [2] = inhibitors of E-selectin induction by TNFa, primary screen, imaging, HUVEC, immunofluorescence, MLSMR starter and 10KST1 sets (AID 487;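 active = visually confirmed hit in the image check and inhibition above 20%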;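 for inhibition: signal is fraction of cell area covered by stained E-selectin grains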;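 for nuclei count: 100% = median nuclei count of all wells on the same plate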); conditions: HUVEC TNFalpha-induced E-selectin immunofluorescence imaging, at 2 µM; inhibition: stronger effect = higher value; nuclei count: measured here: cell number, toxicity
# [3] = DUSP6 inhibitors restoring Erk phosphorylation by chemical complementation, primary imaging in DUSP6-transfected HeLa (AID 609); conditions: HeLa MKP-3 transfected, phospho-Erk imaging KS statistic, at 10 µM, cells stimulated with TPA for 15 min;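 for inhibition: phospho-Erk level distribution per well compared with pooled transfected vehicle control wells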
# [4] = molecular target: Dual specificity protein phosphatase 6 (Homo sapiens) (UniProt Q16828); test: as above; conditions: HeLa MKP-3 transfected, phospho-Erk imaging KS statistic; at 10 µM; stronger effect = higher value; cells stimulated with TPA for 15 min
# [5] = molecular target: Voltage-gated potassium channel subunit beta-2 (Rattus norvegicus) (UniProt P62483); test: KvBeta enzyme negative modulators, primary screen, biochemical, NADPH fluorescence (AID 622;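 active = fluorescence slope higher than the sample average by over 3 SD, cut at about -0.22 in these data, passing the limit was not always enough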;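 note: slope of raw intensity against log time taken from 70 to 1610 s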); conditions: recombinant KvBeta, 4-cyanobenzaldehyde reduction, at 10 µM, stronger effect = higher value
# [6] = molecular target: Voltage-gated potassium channel subunit beta-2 (Rattus norvegicus) (UniProt P62483); test: KvBeta positive modulators, primary screen, biochemical, NADPH fluorescence (AID 623;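 active = NADPH fluorescence slope more negative than the mean of all samples by about 3 SD, 99.7% confidence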;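 note: fluorescence intensity change per second fitted from 20 to 320 s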); conditions: Recombinant KvBeta, NADPH fluorescence decrease slope, 10 min; at 10 µM; stronger effect = lower value
# [7] = molecular target: Alpha-2C adrenergic receptor (Homo sapiens) (UniProt P18825); test: modulators of alpha2C/GIRK thallium flux, primary screen, cell-based, HEK293 alpha2C/GIRK1/2 (AID 624;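 active = fluorescence slope after compound addition differing from the mean of all screened samples at 99.7% confidence, in either direction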;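 note: slope of fluorescence ratio to pre-addition baseline per second over 15 to 24 s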); conditions: thallium flux BTC fluorescence, at 10 µM, actives lie on both sides
# [8] = inhibitors of larval lipid processing in zebrafish, primary screen, whole organism, PED6 fluorescence, gall bladder and intestine (AID 686;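 active = a full or partial loss of lipid-probe fluorescence in the fish gall bladder, intestine or both, judged by eye; inactive = no fluorescence loss, or compound toxic to the fish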;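 note: larvae 5 to 7 days old with five fish per well; signal comes from phospholipase A2 cleavage of quenched PED6 carried via bile; overnight exposure to compound and PED6 before scoring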); conditions: Zebrafish larvae PED6 lipid processing, fluorescence scoring; screened at 20 µM (by protocol)
# In short: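 System: live zebrafish larvae aged 5-7 days, whole organism; measure: graded gall bladder and intestinal fluorescence inhibition per well; incubation: overnight exposure; reagent: ingested quenched lipid PED6 at 100 nM; signal: By-eye fluorescence microscopy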
# [9] = inhibitors of Chlamydomonas gravitaxis, primary screen, whole organism, Chlamydomonas reinhardtii, WT vs cilia-less mutant, absorbance, 96-well (AID 463189;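 active = inhibition at or above 50% relative to wild type and mutant plate controls; inactive = inhibition below 50%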;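 note: 0% = wild type cc124 cells in DMSO and 100% = ciliumless bld1 mutant cells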); conditions: OD600 absorbance, 2 days, at 10 µM, stronger effect = higher value
# [10] = measured here: cell density z-score
# [11] = measured here: nuclear c-Myc green intensity z-score
# [12] = measured here: nuclear pErk red intensity z-score, stronger effect = higher value
# Sequence of Voltage-gated potassium channel subunit beta-2 (Rattus norvegicus) (P62483 whole entry, looked up): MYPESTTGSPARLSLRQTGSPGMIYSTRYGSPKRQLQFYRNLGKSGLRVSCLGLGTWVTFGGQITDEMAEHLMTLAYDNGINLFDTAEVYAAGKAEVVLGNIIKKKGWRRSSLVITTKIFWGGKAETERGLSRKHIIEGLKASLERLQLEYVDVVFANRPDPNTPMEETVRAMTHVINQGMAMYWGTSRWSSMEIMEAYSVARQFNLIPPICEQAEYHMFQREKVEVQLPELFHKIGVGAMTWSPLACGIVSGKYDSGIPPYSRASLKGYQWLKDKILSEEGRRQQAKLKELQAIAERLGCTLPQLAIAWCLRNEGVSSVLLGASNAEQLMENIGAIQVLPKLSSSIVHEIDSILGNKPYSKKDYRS
# Sequence of Dual specificity protein phosphatase 6 (Homo sapiens) (Q16828 whole entry, looked up): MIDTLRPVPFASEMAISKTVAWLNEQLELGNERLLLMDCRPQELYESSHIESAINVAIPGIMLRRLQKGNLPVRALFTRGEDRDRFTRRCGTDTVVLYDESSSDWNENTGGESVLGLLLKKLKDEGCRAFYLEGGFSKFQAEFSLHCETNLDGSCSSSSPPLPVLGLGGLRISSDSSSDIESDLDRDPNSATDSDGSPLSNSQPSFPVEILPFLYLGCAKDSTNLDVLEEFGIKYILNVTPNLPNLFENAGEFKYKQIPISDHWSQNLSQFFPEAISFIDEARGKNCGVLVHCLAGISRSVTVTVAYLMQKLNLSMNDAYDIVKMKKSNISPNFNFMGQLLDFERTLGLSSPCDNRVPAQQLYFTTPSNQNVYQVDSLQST
# Sequence of Alpha-2C adrenergic receptor (Homo sapiens) (P18825 whole entry, looked up): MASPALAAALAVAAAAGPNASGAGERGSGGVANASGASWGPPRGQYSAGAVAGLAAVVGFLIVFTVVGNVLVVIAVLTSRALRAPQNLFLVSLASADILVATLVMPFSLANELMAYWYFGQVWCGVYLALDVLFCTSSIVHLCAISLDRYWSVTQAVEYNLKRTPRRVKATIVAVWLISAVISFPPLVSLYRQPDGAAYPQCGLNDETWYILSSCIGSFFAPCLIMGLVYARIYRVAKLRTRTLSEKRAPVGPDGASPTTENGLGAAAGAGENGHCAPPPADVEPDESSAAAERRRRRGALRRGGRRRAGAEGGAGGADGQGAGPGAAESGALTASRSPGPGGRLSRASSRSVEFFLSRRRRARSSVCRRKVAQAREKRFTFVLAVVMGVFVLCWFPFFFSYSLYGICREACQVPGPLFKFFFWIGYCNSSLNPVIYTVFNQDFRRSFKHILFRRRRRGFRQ
Compound,cell count [1],inhibition [1],inhibition [2],nuclei count [2] [%],"z-score [3, 10]","z-score [3, 11]","z-score [3, 12]",inhibition [4],fluorescence slope [5],NADPH fluorescence slope [6],slope [7],outcome [8],inhibition [9]
Cc1c(C(=O)O)c(=S)sn1CCOc1ccccc1,646,-1.9% (inactive),16.3% (inactive),159,0.114,1.14,0.102,14% (inactive),-0.256 (inactive),1.3e-05 (inactive),0.00412 (inactive),inactive,4.87% (inactive)
CCCCCCOC(=O)CCn1[nH]c(=O)c2ccccc2c1=O,547,-12.2% (inactive),-119% (inactive),136,0.183,-0.855,0.203,7.93% (inactive),-0.492 (inactive),-6.3e-05 (inactive),0.0065 (inactive),inactive,27.6% (inactive)
O/N=C(\c1ccc2c(c1)OCCO2)C1CCCCC1,483,-8.4% (inactive),0.8% (inactive),88.1,-0.525,-0.257,1.15,-1.98% (inactive),-0.497 (inactive),-3.9e-05 (inactive),0.00548 (inactive),inactive,124% (active)
COc1cc(/C=N/O)ccc1OCc1ccc(C(=O)O)cc1,587,-21.9% (inactive),-51.1% (inactive),154,-1.09,0.882,0.52,-0.608% (inactive),-0.357 (inactive),-5.9e-05 (inactive),0.00492 (inactive),inactive,-7.38% (inactive)
N#CC12CCCCC1CC1CCCCC1(C#N)N2Cc1cccnc1 (configuration not stated),364,-10.3% (inactive),3.8% (inactive),97.2,1.59,-0.921,-1.61,17% (inactive),-0.557 (inactive),-6.5e-05 (inactive),0.00335 (inactive),inactive,44.6% (inactive)
COc1cccc(OC)c1OCC(C)CNCC1CCCO1 (configuration not stated),524,-5.6% (inactive),-156% (inactive),123,-1,1.14,1.28,9.39% (inactive),-0.524 (inactive),-5e-05 (inactive),0.00511 (inactive),inactive,11.3% (inactive)
S=c1[nH]nc(-c2ccccc2)n1Cc1ccccc1,506,0% (inactive),-83.3% (inactive),170,0.046,1.63,-0.862,7.48% (inactive),-0.391 (inactive),-9.1e-05 (inactive),0.00591 (inactive),inactive,-5.83% (inactive)
Cc1cc(C)cc(CC2CC(=O)N(c3cc(C)on3)C2=O)c1 (configuration not stated),491,-7% (inactive),-80.4% (inactive),132,-0.204,-0.209,1.15,3.66% (inactive),-0.517 (inactive),-6.6e-05 (inactive),0.00547 (inactive),inactive,2.69% (inactive)
C/C(=N\O)c1ccc2[nH]ccc2c1,578,0.2% (inactive),45.4% (inactive),161,0.0779,0.348,-0.861,-7.01% (inactive),-0.341 (inactive),-3.6e-05 (inactive),0.00435 (inactive),inactive,-2.54% (inactive)
Nc1ccc2oc3ncccc3c(=O)c2c1,518,-0.6% (inactive),-52.6% (inactive),172,1.1,-0.546,-0.617,22.3% (inactive),-0.511 (inactive),-2.4e-05 (inactive),0.00436 (inactive),inactive,-10.9% (inactive)
CCOC(=O)C1Cc2c([nH]c3ccccc23)C(C)N1 (configuration not stated),640,-12.2% (inactive),-61.9% (inactive),176,-0.293,-0.384,-0.135,-18.6% (inactive),-0.422 (inactive),-5.9e-05 (inactive),0.00514 (inactive),inactive,-12.3% (inactive)
Clc1cccc(-c2nn3c(COc4ccccc4)nnc3s2)c1,559,-2.3% (inactive),-53% (inactive),139,0.34,0.334,-0.356,-9.66% (inactive),-0.412 (inactive),-0.000153 (inactive),0.00768 (inactive),inactive,-2.6% (inactive)
CSc1nc2sc3c(c2c(=O)n1C1CCCCC1)CCN(C)C3,563,1.3% (inactive),-69.6% (inactive),107,0.231,0.631,-1.25,9.82% (inactive),-0.375 (inactive),-2.1e-06 (inactive),0.00516 (inactive),inactive,-15.6% (inactive)
Clc1ccccc1-c1nn2c(-c3ccccn3)nnc2s1,603,-6.7% (inactive),-82.4% (inactive),167,0.327,0.132,-0.483,-0.674% (inactive),-0.404 (inactive),-0.000155 (inactive),0.00777 (inactive),inactive,48.8% (inactive)
